# A selection: hits, their analogues and other compounds. The true share with any hit is near 1.6%.
# ADAM10 inh – human ADAM10 inhibitors, primary screen, biochemical, QFRET, HTS; recombinant ADAM10, EDANS/DABCYL FRET peptide cleavage, 3 h; inhibition, % at 7 µM; 0.62% of 370,000 active;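 active = inhibition above a per-campaign cutoff equal to the mean of compounds falling between control-based bounds plus 3 SD, cut at about 20% in these data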
# Target sequence (O14672 214-748 limits assumed): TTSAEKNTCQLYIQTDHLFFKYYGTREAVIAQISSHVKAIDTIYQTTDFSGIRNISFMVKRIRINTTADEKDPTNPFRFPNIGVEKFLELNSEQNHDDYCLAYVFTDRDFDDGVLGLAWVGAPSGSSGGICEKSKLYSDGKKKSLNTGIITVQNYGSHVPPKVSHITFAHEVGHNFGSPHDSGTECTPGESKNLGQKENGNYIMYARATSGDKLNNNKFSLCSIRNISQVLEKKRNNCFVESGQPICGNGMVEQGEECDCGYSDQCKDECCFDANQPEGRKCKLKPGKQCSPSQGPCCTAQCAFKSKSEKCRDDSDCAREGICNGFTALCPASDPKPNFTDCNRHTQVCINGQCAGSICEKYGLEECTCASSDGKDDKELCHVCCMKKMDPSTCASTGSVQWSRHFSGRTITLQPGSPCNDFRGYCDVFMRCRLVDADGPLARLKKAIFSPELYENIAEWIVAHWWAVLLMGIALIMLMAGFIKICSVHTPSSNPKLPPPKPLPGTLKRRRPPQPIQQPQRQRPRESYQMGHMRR
# ADAM17 inh – ADAM17 inhibitors, primary screen, biochemical, QFRET; Disintegrin and metalloproteinase domain-containing protein 17 (Homo sapiens), P78536; recombinant ADAM17, EDANS/DABCYL FRET peptide cleavage; inhibition, % at 6.95 µM; 0.83% of 370,000 active; AID 720648, 2013;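 active = inhibition above the mean of compounds lying between control limits plus 3 SD, set per campaign, cut at about 8.5% in these data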
# DDE Tn6 FP inh – inhibitors of Tn6 peptide binding to fibrin DD(E), primary screen, biochemical, fluorescence polarization, human fibrin, Tn6 probe. Fibrinogen beta chain (Homo sapiens), P02675. Fibrin DD(E) TRITC-Tn6 fluorescence polarization displacement. inhibition, % at 8.3 µM. 0.21% of 370,000 active. AID 720509, 2013;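 active = inhibition above a per-campaign cutoff: mean of compounds within control limits plus 3 SD, cut at about 15% in these data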
# MT1-MMP act inh – blockers of MT1-MMP proenzyme processing, primary screen, HT1080 RFP-PRO-GFP cells, GFP/RFP fluorescence | Matrix metalloproteinase-14 (Homo sapiens), P50281 | GFP/RFP ratio fluorescence, overnight; percent of plate control window, DMSO zero | GFP/RFP ratio change, % at 20 µM | 0.061% of 360,000 active;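 active = GFP/RFP ratio change of at least 30% with cell ATP level not reduced by more than half and red fluorescence within 50% of control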
#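 Read-out: GFP/RFP fluorescence ratio; Test system: RFP-PRO-GFP reporter HT1080 cells; Compound dosing: single-point 20 µM compound, 1% DMSO; Times: overnight compound exposure at 37 °C.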
# Tn7 DDE FP – inhibitors of Tn7 peptide binding to fibrin DD(E), primary screen, biochemical, fluorescence polarization, human fibrin, Tn7 probe | FP displacement of FITC-Tn7 peptide from fibrin DD(E); 0% = median of compound wells per plate | inhibition, % at 8.3 µM | 0.13% of 370,000 active | AID 720508, 2013 | Fibrinogen beta chain (Homo sapiens), P02675;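 active = inhibition above the mean of compounds falling within the control limits plus 3 SD of them, cut at about 14% in these data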
#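 assay system = human clot-derived fibrin DD(E) complex | quantity = Fibrin-DD(E) at 2 µM final | timing = 10 min preincubation, 3 h with tracer, room temperature | signal = fluorescence polarization | measure = percent inhibition | benchmarks = high control wells with 10 µM unlabelled Aha-Tn7 peptide (full inhibition) | replicates = singlicate testing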
# ADAM10 counter – ADAM10 inhibitors, counter-screen for ADAM17 exosite inhibitor project, biochemical, FRET, human ADAM10; recombinant ADAM10, EDANS/DABCYL FRET peptide cleavage, 3 h; inhibition, % at 6.95 µM; shares compounds with ADAM17 inh; 47% of 2,900 active; AID 743256, 2014;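 active = mean inhibition over the triplicate runs exceeds the activity threshold set in the earlier primary screen, cut at about 20% in these data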
# ADAM17 confirm – ADAM17 inhibitors, hit retest, confirmation, biochemical, QFRET peptide cleavage; shares compounds with ADAM17 inh; recombinant ADAM17, EDANS/DABCYL QFRET peptide cleavage; inhibition, % at 6.95 µM; 65% of 2,900 active; AID 743257, 2014;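 active = mean inhibition across replicates above the hit cutoff set in the primary screen, cut at about 8.5% in these data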
# Numbers stand for hits; n = inactive; x = no result given.
SMILES,ADAM10 inh,ADAM17 inh,DDE Tn6 FP inh,MT1-MMP act inh,Tn7 DDE FP,ADAM10 counter,ADAM17 confirm
COC(=O)C1=C(c2ccc(OC(F)(F)F)cc2)C[C@@H]2CC[C@H]1N2C(=O)NCc1cc(C)oc1C(F)(F)F,n,11,n,n,n,29,15
C[C@]12CCC(=O)C=C1CC[C@@H]1C2CC[C@]2(C)C(=O)CCC12 (stereo partly specified),n,9.9,n,n,n,n,n
COc1ccc(OCC(=O)Nc2ccc(Cl)cc2C(=O)c2ccccc2)cc1,n,9.1,n,x,n,n,n
O=C1NCN(c2ccccc2)C12CCN(C(CCc1ccccc1)c1nnnn1C1CCCCC1)CC2 (stereo unspecified),n,n,n,n,n,x,x
CCOC(=O)c1[nH]ncc1CN1CCCC(C(=O)c2cccc(Cl)c2)C1 (stereo unspecified),n,n,n,n,n,x,x
COc1ccc(C(c2nnnn2Cc2ccccc2)N2CCC3(CC2)C(=O)NCN3c2ccccc2)cc1 (stereo unspecified),n,n,n,n,n,x,x
COC(=O)C1=C(c2ccccc2OCc2ccccc2)C[C@@H]2CC[C@H]1N2C(=O)NCc1ccc(Cl)cc1,n,9.7,n,n,n,n,11
O=c1[nH]c(=O)n(Cc2ccco2)c(O)c1C=NCc1ccc2c(c1)OCO2,n,9.3,n,n,n,n,n
O=C1NCN(c2ccccc2)C12CCN(C(CCc1ccccc1)c1nnnn1C1CCCC1)CC2 (stereo unspecified),n,8.8,n,n,n,n,9.4
CCCCn1c(O)c(C=NCc2ccc3c(c2)OCO3)c(=O)[nH]c1=O,n,n,n,n,n,x,x
O=P(O)(O)CN1CCNCCN(CP(=O)(O)O)CCNCC1,n,n,n,n,n,x,x
Oc1ccc(Cl)cc1Cc1ccccc1,n,8.7,n,n,n,n,n
COC(=O)C1=C(c2ccc(OC(F)(F)F)cc2)C[C@@H]2CC[C@H]1N2C(=O)NCc1ccc(F)cc1,n,n,n,n,n,x,x
COC(=O)C1=C(c2ccccc2OCc2ccccc2)C[C@@H]2CC[C@H]1N2C(=O)NCc1ccc(OC)c(OC)c1,n,12,n,n,n,n,n
O=P(NS(=O)(=O)c1ccccc1)(Oc1ccccc1)Oc1ccccc1,n,8.7,n,n,n,n,n
COC(=O)C1=C(c2ccc(OC(F)(F)F)cc2)C[C@@H]2CC[C@H]1N2C(=O)NCc1cccc2ccccc12,30,8.7,n,n,n,21,10
CCC(c1nnnn1Cc1ccccc1)N1CCC2(CC1)C(=O)NCN2c1ccccc1 (stereo unspecified),n,10,n,n,n,n,12
COc1ccc(-n2c(O)c(C=NCc3ccc4c(c3)OCO4)c(=O)[nH]c2=O)cc1,n,n,n,n,n,x,x
COC(=O)C1=C(c2ccccc2OCc2ccccc2)C[C@@H]2CC[C@H]1N2C(=O)NCc1cccc(F)c1,n,n,n,n,n,x,x
COC(=O)C1=C(c2ccc(-c3ccccc3)c(F)c2)C[C@@H]2CC[C@H]1N2C(=O)NCCc1ccccc1,n,9.0,n,n,n,n,n
C#CC[N+]1(C)C2CCC1CC(O)C2 (stereo unspecified),n,n,n,n,n,x,x
COC(=O)C1=C(c2ccccc2OCc2ccccc2)C[C@@H]2CC[C@H]1N2C(=O)NCc1ccc(N(C)C)cc1,n,n,n,n,n,x,x

# Screens (PubChem)
